From paper PMC3058531 (Biochemistry, 2010)
Entries after “also recorded” stand apart in the source; their conditions may differ. * marks the point of attachment. pNA = O=[N+]([O-])c1ccc(N*)cc1

Tests used:
[1] = molecular target: T1, Southampton norovirus 3C protease (SV3CP) (Southampton virus, UniProt Q04544); test: Chromogenic pNA peptide substrate cleavage, initial rates at 405 nm; format: biochemical; conditions: compared with Ac-EFQLQ-pNA or other trial substrates; pH 8.5
Outline: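 Recombinant SV3CP expressed in E. coli BL21(DE3) pLysS, self-excised from flanking sequences, purified by two cation-exchange steps. N-acetylated peptide-pNA substrates in DMSO, diluted into 100 mM Tris pH 8.5 with 5 mM β-mercaptoethanol (final substrate 0.1−3.0 mM, enzyme 0.1 mg/mL). A405 of samples read every 1 min for 10 min; initial rates gave KM, kcat and kcat/KM.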

[2] = molecular target: T1, Southampton norovirus 3C protease (SV3CP); format: biochemical; conditions: preincubation with millimolar concentrations of the inhibitor prior to addition of substrate; within the dead time of the experiment
[3] = molecular target: T1, Southampton norovirus 3C protease (SV3CP); test: Mass spectrometry of the SV3CP-MAPI complex; format: binding; conditions: single major protein peak at 20045 Da
[4] = test system: Southampton norovirus 3C protease (SV3CP), Cys 139; test: X-ray structure of the SV3CP-MAPI complex; format: binding; conditions: cocrystal at 1.7 Å resolution, PDB 2IPH; crystals at pH 8.5
[5] = Solubility of the inhibitor in protein buffer; format: physicochemical; conditions: 10% DMSO had to be included in the buffer

T1 sequence (Q04544 1100-1280 limits assumed): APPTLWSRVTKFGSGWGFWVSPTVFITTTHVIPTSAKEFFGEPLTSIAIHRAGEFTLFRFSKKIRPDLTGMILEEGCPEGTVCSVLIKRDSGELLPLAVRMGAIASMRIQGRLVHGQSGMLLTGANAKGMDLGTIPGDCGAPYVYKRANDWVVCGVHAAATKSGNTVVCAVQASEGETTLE

Substance	kcat/KM, kcat and KM comparison in words [1]	time to irreversible inactivation of the enzyme [2] [s]	binding stoichiometry [3]	covalent binding mode [4]	solubility (in words) [5]
Ac-DEFQLQ-pNA	had a kcat which was higher than that of Ac-EFQLQ-pNA although its proportionately higher KM meant that it was a slightly inferior substrate in terms of specificity constant				
acetyl-Glu-Phe-Gln-Leu-Gln-X [MAPI]		< 30	one molecule of SV3CP plus one molecule of the inhibitor	the active site thiol of Cys 139 is bound covalently to the C-terminal Michael-acceptor extension of the inhibitor MAPI	essentially insoluble
Ac-EFQLQ-pNA	had the highest kcat/KM ratio; also recorded: the best substrate in terms of specificity constant (kcat/KM ratio)				
